Reference: ChEMBL document CHEMBL2401619, “Novel small molecule inhibitors targeting the "switch region" of bacterial RNAP: structure-based optimization of a virtual screening hit” (Eur J Med Chem, 2013)
In brackets after ≈: the same amount, converted by molar mass.

Key:
[1] = system: Escherichia coli; assay: Inhibition of Escherichia coli RNAP assessed as incorporation of [5,6-3H]UTP at 100 uM preincubated for 10 mins followed by DNA template and ATP, CTP, GTP, UTP, [5,6-3H]UTP addition measured after 10 mins by scintillation counting analysis relative to control
In short: (§1)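 Purchased E. coli RNAP holoenzyme (1 unit, 0.5 µg) with 40 mM Tris-HCl pH 7.5, 150 mM KCl, 10 mM MgCl2, 10 mM DTT, 0.1% CHAPS, RNase inhibitor and compound in 2% DMSO final, preincubated 10 min at 25 °C. Reaction started with religated pcDNA3.1 template (3500 ng), 400 µM ATP/CTP/GTP, 100 µM UTP and 60 nCi [3H]-UTP, then run 10 min at 37 °C. TCA-precipitated RNA counted by scintillation and compared with DMSO controls.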

[2] = system: Escherichia coli; assay: Antibacterial activity against Escherichia coli expressing ToLC mutant assessed as growth inhibiiton after 18 hrs; type: functional
In short: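 E. coli TolC (efflux-defective) in LB, start OD600 0.03, compounds predissolved in DMSO (max 1% final); serial dilutions, final 0.02–100 µg/mL, each concentration in duplicate. OD read at compound addition and after 18 h at 37 °C, 50 rpm. MIC = lowest concentration with no detectable growth; mean of two independent runs (three if MIC < 10 µg/mL).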

[3] = Inhibition of Escherichia coli RNAP assessed as incorporation of [5,6-3H]UTP preincubated for 10 mins followed by DNA template and ATP, CTP, GTP, UTP, [5,6-3H]UTP addition measured after 10 mins by scintillation counting analysis; in short: as §1
[4] = system: Staphylococcus aureus; assay: Antibacterial activity against Staphylococcus aureus subsp. aureus Newman assessed as growth inhibiiton after 18 hrs; type: functional
In short: (§2)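 Broth dilution in LB, start OD600 0.03, compounds predissolved in DMSO (max 1% final), serial dilutions 0.02–100 µg/mL tested in duplicate. Incubation 18 h, 37 °C, 50 rpm (200 rpm for PAO1). OD read at start and after incubation. MIC is the lowest concentration with no detectable growth. Values are means of two independent runs, three if MIC <10 µg/mL.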

[5] = Antibacterial activity against Bacillus subtilis subsp. subtilis assessed as growth inhibiiton after 18 hrs; type: functional; in short: as §2
[6] = system: Escherichia coli; assay: Antibacterial activity against Escherichia coli K-12 assessed as growth inhibiiton after 18 hrs; type: functional; conditions: K-12, 18 h; in short: as §2
[7] = system: Pseudomonas aeruginosa; assay: Antibacterial activity against Pseudomonas aeruginosa PAO1 assessed as growth inhibiiton after 18 hrs; type: functional; conditions: PAO1, 18 h; in short: as §2
[8] = system: Escherichia coli; assay: Inhibition of Escherichia coli RNAP assessed as incorporation of [5,6-3H]UTP at 25 uM preincubated for 10 mins followed by DNA template and ATP, CTP, GTP, UTP, [5,6-3H]UTP addition measured after 10 mins by scintillation counting analysis relative to control; in short: as §1

SMILES: NC(=O)Nc1cc(-c2ccc(Cl)c(Cl)c2)sc1C(=O)O
- inhibition [1]: 26%
- MIC [2]: > 25 µg/mL

SMILES: CN(C(=O)Nc1cc(-c2ccc(Cl)c(Cl)c2)sc1C(=O)O)c1ccccc1
- MIC [2]: 9 µg/mL (≈ 21.4 µM)
- IC50 [3]: 45 µM

SMILES: CCCCCCNC(=O)Nc1cc(-c2ccc(Cl)c(Cl)c2)sc1C(=O)O
- MIC [2]: > 25 µg/mL
- IC50 [3]: 19 µM

SMILES: CCN(Cc1ccccc1)C(=O)Nc1cc(-c2ccc(C#N)cc2)sc1C(=O)O
- MIC [2]: 25 µg/mL (≈ 61.7 µM)
- IC50 [3]: 133 µM
- pIC50 [3]: 3.88

SMILES: CCN(Cc1ccccc1)C(=O)Nc1cc(-c2ccc([N+](=O)[O-])cc2)sc1C(=O)O
- MIC [2]: 23 µg/mL (≈ 54.1 µM)
- IC50 [3]: 73 µM
- pIC50 [3]: 4.14

SMILES: CO[C@H]1/C=C/O[C@@]2(C)Oc3c(C)c(O)c4c(O)c(c(/C=N/N5CCN(C)CC5)c(O)c4c3C2=O)NC(=O)/C(C)=C\C=C\[C@H](C)[C@H](O)[C@@H](C)[C@@H](O)[C@@H](C)[C@H](OC(C)=O)[C@@H]1C [RIFAMPIN]
- MIC [4]: 0.02 µg/mL (≈ 0.0243 µM)
- MIC [5]: 4.8 µg/mL (≈ 5.83 µM)
- MIC [2]: 5 µg/mL (≈ 6.08 µM)
- MIC [6]: 7 µg/mL (≈ 8.51 µM)
- IC50 [3]: 0.03 µM
- MIC [7]: 13 µg/mL (≈ 15.8 µM)

SMILES: CCCC/C(C)=C/C=C(\C)C(=O)c1c(O)cc([C@H](C)CC/C=C/NC(=O)OC)oc1=O [MYXOPYRONIN B]
- MIC [4]: 0.5 µg/mL (≈ 1.16 µM)
- MIC [5]: 0.9 µg/mL (≈ 2.09 µM)
- MIC [2]: 0.8 µg/mL (≈ 1.85 µM)
- MIC [6]: > 25 µg/mL
- IC50 [3]: 0.35 µM
- MIC [7]: > 25 µg/mL

SMILES: CCN(Cc1ccccc1)C(=O)Nc1cc(-c2ccc(Cl)cc2)sc1C(=O)OC
- inhibition [8]: 2%
- MIC [2]: > 25 µg/mL

SMILES: CCCCN(C(=O)Nc1cc(-c2ccc(Cl)c(Cl)c2)sc1C(=O)O)c1ccccc1
- MIC [2]: > 25 µg/mL
- IC50 [3]: 14 µM

SMILES: CCN(Cc1ccccc1)C(=O)Nc1cc(-c2ccccc2)sc1C(=O)O
- MIC [2]: 17 µg/mL (≈ 44.7 µM)
- IC50 [3]: 292 µM
- pIC50 [3]: 3.52

SMILES: O=C(Nc1ccccc1)Nc1sc2c(c1C(=O)O)CCCCCC2
- inhibition [8]: 3%
- MIC [2]: > 25 µg/mL

SMILES: CN(Cc1ccccc1)C(=O)Nc1cc(-c2ccc(Cl)c(Cl)c2)sc1C(=O)O
- inhibition [1]: 12%
- MIC [2]: 5 µg/mL (≈ 11.5 µM)

SMILES: CCN(Cc1ccccc1)C(=O)Nc1cc(-c2cccc([N+](=O)[O-])c2)sc1C(=O)O
- MIC [2]: 22 µg/mL (≈ 51.7 µM)
- IC50 [3]: 80 µM
- pIC50 [3]: 4.1

SMILES: CCCCCNC(=O)Nc1cc(-c2ccc(Cl)c(Cl)c2)sc1C(=O)O
- MIC [4]: > 25 µg/mL
- MIC [5]: 8 µg/mL (≈ 19.9 µM)
- MIC [2]: 10 µg/mL (≈ 24.9 µM)
- MIC [6]: > 25 µg/mL
- IC50 [3]: 35 µM
- MIC [7]: > 25 µg/mL

SMILES: O=C(O)c1sc(-c2ccc(Cl)c(Cl)c2)cc1NC(=O)N(Cc1ccccc1)Cc1ccccc1
- MIC [4]: 3 µg/mL (≈ 5.87 µM)
- MIC [5]: > 25 µg/mL
- MIC [2]: > 25 µg/mL
- MIC [6]: > 25 µg/mL
- IC50 [3]: 6 µM
- MIC [7]: > 25 µg/mL

SMILES: CCN(Cc1ccccc1)C(=O)Nc1cc(-c2cc(Cl)ccc2Cl)sc1C(=O)O
- MIC [2]: 9 µg/mL (≈ 20 µM)
- IC50 [3]: 35 µM
- pIC50 [3]: 4.46

SMILES: CCCCN(Cc1ccccc1)C(=O)Nc1cc(-c2ccc(Cl)c(Cl)c2)sc1C(=O)O
- MIC [4]: > 50 µg/mL
- MIC [5]: > 50 µg/mL
- MIC [2]: > 50 µg/mL
- MIC [6]: > 50 µg/mL
- IC50 [3]: 9 µM
- MIC [7]: > 50 µg/mL

SMILES: O=C(NCCc1ccccc1)Nc1cc(-c2ccc(Cl)c(Cl)c2)sc1C(=O)O
- MIC [4]: 6 µg/mL (≈ 13.8 µM)
- MIC [5]: 7 µg/mL (≈ 16.1 µM)
- MIC [2]: 8 µg/mL (≈ 18.4 µM)
- MIC [6]: > 25 µg/mL
- IC50 [3]: 26 µM
- MIC [7]: > 25 µg/mL

SMILES: CCCCNC(=O)Nc1cc(-c2ccc(Cl)c(Cl)c2)sc1C(=O)O
- MIC [2]: 13 µg/mL (≈ 33.6 µM)
- IC50 [3]: 91 µM

SMILES: CC(C)NC(=O)Nc1cc(-c2ccc(Cl)c(Cl)c2)sc1C(=O)O
- inhibition [1]: 26%
- MIC [2]: 15 µg/mL (≈ 40.2 µM)

SMILES: O=C(Nc1ccccc1)Nc1cc(-c2ccc(Cl)c(Cl)c2)sc1C(=O)O
- MIC [4]: 6 µg/mL (≈ 14.7 µM)
- MIC [5]: 12 µg/mL (≈ 29.5 µM)
- MIC [2]: 12 µg/mL (≈ 29.5 µM)
- MIC [6]: > 50 µg/mL
- IC50 [3]: 25 µM
- MIC [7]: > 50 µg/mL

SMILES: CCN(Cc1ccccc1)C(=O)Nc1cc(-c2ccc(Cl)c(C(F)(F)F)c2)sc1C(=O)O
- MIC [4]: 5 µg/mL (≈ 10.4 µM)
- MIC [5]: 20 µg/mL (≈ 41.4 µM)
- MIC [2]: 12 µg/mL (≈ 24.8 µM)
- MIC [6]: > 50 µg/mL
- IC50 [3]: 21 µM
- pIC50 [3]: 4.68
- MIC [7]: > 50 µg/mL

SMILES: CCN(Cc1ccccc1)C(=O)Nc1cc(-c2cc(Cl)cc(Cl)c2)sc1C(=O)O
- IC50 [3]: 25 µM
- pIC50 [3]: 4.6

SMILES: CCN(Cc1ccccc1)C(=O)Nc1cc(-c2ccc(Cl)cc2Cl)sc1C(=O)O
- MIC [4]: 12 µg/mL (≈ 26.7 µM)
- MIC [5]: 10 µg/mL (≈ 22.3 µM)
- MIC [2]: 8 µg/mL (≈ 17.8 µM)
- MIC [6]: > 50 µg/mL
- IC50 [3]: 32 µM
- pIC50 [3]: 4.49
- MIC [7]: > 50 µg/mL

SMILES: CCN(C(=O)Nc1cc(-c2ccc(Cl)c(Cl)c2)sc1C(=O)O)c1ccccc1
- MIC [2]: 16 µg/mL (≈ 36.8 µM)
- IC50 [3]: 36 µM

SMILES: CCCN(CCc1ccccc1)C(=O)Nc1cc(-c2ccc(Cl)c(Cl)c2)sc1C(=O)O
- MIC [2]: > 25 µg/mL
- IC50 [3]: 12 µM

SMILES: CCN(Cc1ccccc1)C(=O)Nc1cc(-c2ccc(Cl)cc2)sc1C(=O)O
- MIC [2]: 11 µg/mL (≈ 26.5 µM)
- IC50 [3]: 75 µM
- pIC50 [3]: 4.12

SMILES: CCCCN(CCc1ccccc1)C(=O)Nc1cc(-c2ccc(Cl)c(Cl)c2)sc1C(=O)O
- MIC [2]: > 25 µg/mL
- IC50 [3]: 7 µM

SMILES: CCCN(Cc1ccccc1)C(=O)Nc1cc(-c2ccc(Cl)c(Cl)c2)sc1C(=O)O
- MIC [2]: > 25 µg/mL
- IC50 [3]: 14 µM

SMILES: CC(C)(C)OC(=O)c1c(NC(=O)Nc2ccccc2)sc2c1CCCCCC2
- inhibition [1]: 4%
- MIC [2]: 33 µg/mL (≈ 82.4 µM)

SMILES: CCN(Cc1ccccc1)C(=O)Nc1cc(-c2ccc(OC)cc2)sc1C(=O)O
- MIC [2]: 15 µg/mL (≈ 36.5 µM)
- IC50 [3]: 240 µM
- pIC50 [3]: 3.62

SMILES: O=C(NCc1ccccc1)Nc1cc(-c2ccc(Cl)c(Cl)c2)sc1C(=O)O
- MIC [2]: 10 µg/mL (≈ 23.7 µM)
- IC50 [3]: 45 µM

SMILES: CCN(Cc1ccccc1)C(=O)Nc1cc(-c2ccc(OC(F)(F)F)cc2)sc1C(=O)O
- MIC [4]: 9 µg/mL (≈ 19.4 µM)
- MIC [5]: 20 µg/mL (≈ 43.1 µM)
- MIC [2]: 21 µg/mL (≈ 45.2 µM)
- MIC [6]: > 100 µg/mL
- IC50 [3]: 45 µM
- pIC50 [3]: 4.35
- MIC [7]: > 100 µg/mL

SMILES: CCN(Cc1ccccc1)C(=O)Nc1cc(-c2cccc(C(F)(F)F)c2)sc1C(=O)O
- MIC [2]: 38 µg/mL (≈ 84.7 µM)
- IC50 [3]: 53 µM
- pIC50 [3]: 4.28

SMILES: CCN(Cc1ccccc1)C(=O)Nc1cc(-c2ccc(C(F)(F)F)cc2)sc1C(=O)O
- MIC [2]: 21 µg/mL (≈ 46.8 µM)
- IC50 [3]: 51 µM
- pIC50 [3]: 4.29

SMILES: CCN(Cc1ccccc1)C(=O)Nc1cc(-c2ccc(C)cc2)sc1C(=O)O
- MIC [2]: 21 µg/mL (≈ 53.2 µM)
- IC50 [3]: 137 µM
- pIC50 [3]: 3.86

SMILES: CCN(Cc1ccccc1)C(=O)Nc1cc(-c2ccc(Cl)c(CCCCNC(=O)OC)c2)sc1C(=O)O
- MIC [2]: 25 µg/mL (≈ 45.9 µM)
- IC50 [3]: 20 µM
